Results on two molecules are retold here after ChEMBL document CHEMBL5653631, “A Potent and Selective ULK1 Inhibitor Suppresses Autophagy and Sensitizes Cancer Cells to Nutrient Stress” (iScience, 2018).

The target of experiment [1] is T1, Dual specificity tyrosine-phosphorylation-regulated kinase 2 (Homo sapiens) (UniProt Q92630).
T1 sequence (whole entry): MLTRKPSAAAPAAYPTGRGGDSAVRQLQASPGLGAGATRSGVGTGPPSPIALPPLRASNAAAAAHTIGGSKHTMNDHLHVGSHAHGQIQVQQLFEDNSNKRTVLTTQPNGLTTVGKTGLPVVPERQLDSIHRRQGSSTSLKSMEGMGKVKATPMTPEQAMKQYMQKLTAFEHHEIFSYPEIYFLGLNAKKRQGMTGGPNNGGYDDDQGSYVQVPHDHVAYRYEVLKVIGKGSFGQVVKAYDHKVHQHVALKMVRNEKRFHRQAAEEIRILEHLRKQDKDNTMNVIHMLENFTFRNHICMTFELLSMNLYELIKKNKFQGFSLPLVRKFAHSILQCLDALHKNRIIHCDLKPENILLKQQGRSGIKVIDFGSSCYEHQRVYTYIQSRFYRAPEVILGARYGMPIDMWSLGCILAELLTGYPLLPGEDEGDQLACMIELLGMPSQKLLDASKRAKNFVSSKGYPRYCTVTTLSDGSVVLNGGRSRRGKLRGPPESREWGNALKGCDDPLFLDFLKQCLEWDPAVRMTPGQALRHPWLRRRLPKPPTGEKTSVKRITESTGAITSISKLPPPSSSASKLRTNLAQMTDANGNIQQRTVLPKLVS
The experiment can be described thus: Inhibition of human recombinant DYRK2 at 15 nM in presence of ATP by radiometric assay relative to control.

Experiment [2] deals with T2, Activin receptor type-1B (Homo sapiens) (UniProt P36896).
T2 sequence (whole entry): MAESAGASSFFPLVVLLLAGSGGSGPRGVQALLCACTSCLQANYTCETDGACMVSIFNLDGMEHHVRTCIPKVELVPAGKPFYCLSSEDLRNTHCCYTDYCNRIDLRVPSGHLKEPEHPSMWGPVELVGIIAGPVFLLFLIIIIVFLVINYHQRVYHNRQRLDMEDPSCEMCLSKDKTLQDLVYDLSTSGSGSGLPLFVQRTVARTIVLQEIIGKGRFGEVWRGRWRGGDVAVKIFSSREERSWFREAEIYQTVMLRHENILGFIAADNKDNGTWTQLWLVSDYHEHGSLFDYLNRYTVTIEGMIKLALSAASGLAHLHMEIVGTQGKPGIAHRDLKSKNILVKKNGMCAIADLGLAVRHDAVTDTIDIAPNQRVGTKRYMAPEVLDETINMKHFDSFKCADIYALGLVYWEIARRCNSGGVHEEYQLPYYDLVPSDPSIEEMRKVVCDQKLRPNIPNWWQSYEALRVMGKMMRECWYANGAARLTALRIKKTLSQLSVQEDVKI
The experiment can be described thus: Inhibition of human recombinant ALK4 at 500 nM in presence of ATP by radiometric assay relative to control. A digest of the protocol:
(§1)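 Panel of 327 recombinant human kinases, each assayed in vitro by radiometric activity assay in duplicate at a single inhibitor concentration per compound, chosen with reference to its ULK1 inhibition. Activity remaining was expressed as percent of vehicle control, and percent inhibition was calculated as 100 minus percent activity remaining.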

In experiment [3] the target is Dual specificity protein kinase CLK3 (Homo sapiens) (UniProt P49761). The experiment can be described thus: Inhibition of human recombinant CLK3 at 500 nM in presence of ATP by radiometric assay relative to control.
The target in experiment [4] is Tyrosine-protein kinase receptor UFO (Homo sapiens) (UniProt P30530). Description: Inhibition of human recombinant AXL at 500 nM related to control ULK1. A digest of the protocol:
as §1

Experiment [5] deals with T3, Serine/threonine-protein kinase tousled-like 1 (Homo sapiens) (UniProt Q9UKI8).
T3 sequence (whole entry): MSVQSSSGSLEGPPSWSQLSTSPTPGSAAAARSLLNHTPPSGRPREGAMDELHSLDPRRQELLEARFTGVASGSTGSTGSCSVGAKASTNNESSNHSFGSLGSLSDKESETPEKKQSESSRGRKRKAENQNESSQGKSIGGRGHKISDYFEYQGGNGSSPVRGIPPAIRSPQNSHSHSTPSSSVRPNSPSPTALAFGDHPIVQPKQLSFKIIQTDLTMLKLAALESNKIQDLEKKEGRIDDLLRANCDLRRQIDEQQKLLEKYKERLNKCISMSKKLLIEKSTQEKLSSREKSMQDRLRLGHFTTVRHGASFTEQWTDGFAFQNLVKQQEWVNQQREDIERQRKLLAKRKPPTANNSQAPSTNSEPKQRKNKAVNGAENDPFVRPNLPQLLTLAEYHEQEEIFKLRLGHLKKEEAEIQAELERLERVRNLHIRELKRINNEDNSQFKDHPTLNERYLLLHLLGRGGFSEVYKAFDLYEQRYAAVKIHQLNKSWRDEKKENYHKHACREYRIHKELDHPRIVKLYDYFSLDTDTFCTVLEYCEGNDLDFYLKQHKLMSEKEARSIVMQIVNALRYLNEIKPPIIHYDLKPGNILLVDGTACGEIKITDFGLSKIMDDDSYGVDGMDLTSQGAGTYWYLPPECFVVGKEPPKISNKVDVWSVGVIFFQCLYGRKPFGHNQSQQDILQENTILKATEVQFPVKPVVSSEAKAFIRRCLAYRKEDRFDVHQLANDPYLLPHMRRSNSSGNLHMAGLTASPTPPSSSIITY
Description: Inhibition of human recombinant TLK1 at 500 nM related to control ULK1.

Sequence of Dual specificity protein kinase CLK3 (Homo sapiens) (P49761 whole entry, looked up): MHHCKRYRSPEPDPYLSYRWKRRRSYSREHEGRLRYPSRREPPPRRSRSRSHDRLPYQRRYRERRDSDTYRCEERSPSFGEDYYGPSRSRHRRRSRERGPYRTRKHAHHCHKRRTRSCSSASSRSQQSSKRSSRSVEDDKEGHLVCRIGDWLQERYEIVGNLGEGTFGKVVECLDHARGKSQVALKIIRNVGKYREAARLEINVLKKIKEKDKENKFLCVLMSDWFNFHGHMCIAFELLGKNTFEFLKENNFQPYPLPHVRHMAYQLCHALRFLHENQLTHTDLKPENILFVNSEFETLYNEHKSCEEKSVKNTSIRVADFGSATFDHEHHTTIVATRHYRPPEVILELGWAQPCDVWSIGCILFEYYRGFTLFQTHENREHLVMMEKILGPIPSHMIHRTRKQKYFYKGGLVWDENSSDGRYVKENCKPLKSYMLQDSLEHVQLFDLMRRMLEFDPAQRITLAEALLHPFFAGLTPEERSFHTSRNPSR
Sequence of Tyrosine-protein kinase receptor UFO (Homo sapiens) (P30530 whole entry): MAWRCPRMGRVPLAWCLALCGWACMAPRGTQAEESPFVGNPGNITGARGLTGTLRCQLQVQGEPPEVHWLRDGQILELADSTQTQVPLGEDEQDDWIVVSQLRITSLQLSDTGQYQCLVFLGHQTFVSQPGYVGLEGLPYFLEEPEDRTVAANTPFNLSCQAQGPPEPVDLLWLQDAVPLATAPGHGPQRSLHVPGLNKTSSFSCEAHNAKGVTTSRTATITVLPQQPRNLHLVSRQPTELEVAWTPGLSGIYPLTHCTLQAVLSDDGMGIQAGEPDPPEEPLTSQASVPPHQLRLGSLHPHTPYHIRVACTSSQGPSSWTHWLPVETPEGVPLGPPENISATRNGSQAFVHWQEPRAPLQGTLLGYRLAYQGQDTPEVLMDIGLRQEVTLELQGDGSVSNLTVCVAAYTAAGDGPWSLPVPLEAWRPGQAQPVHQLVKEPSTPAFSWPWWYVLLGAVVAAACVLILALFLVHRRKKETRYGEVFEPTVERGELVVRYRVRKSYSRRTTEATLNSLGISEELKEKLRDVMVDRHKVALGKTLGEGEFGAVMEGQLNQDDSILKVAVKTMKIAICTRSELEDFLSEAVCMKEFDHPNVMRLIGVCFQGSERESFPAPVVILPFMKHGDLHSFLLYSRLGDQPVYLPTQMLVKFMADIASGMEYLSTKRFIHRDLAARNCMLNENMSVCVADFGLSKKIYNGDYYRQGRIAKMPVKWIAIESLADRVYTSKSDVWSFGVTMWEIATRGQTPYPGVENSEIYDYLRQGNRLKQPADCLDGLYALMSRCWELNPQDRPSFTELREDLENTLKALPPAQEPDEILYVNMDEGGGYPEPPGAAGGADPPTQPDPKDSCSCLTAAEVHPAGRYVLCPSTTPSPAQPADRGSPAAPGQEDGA

By inhibition is commonly meant the change of the read-out against control, counted positive when it falls. As for `CC(C)[C@H](NC(=O)c1cc(-c2cnn3cc(-c4ccc(OCCN5CCCCC5)cc4)cnc23)cs1)C(F)(F)F`, the inhibition in experiment [1] was 8%.

On to `CNC(=O)c1ccccc1Oc1nc(Nc2cc(OC)c(OC)c(OC)c2)ncc1Br`, for which the figures for the inhibition in experiment [2] and in experiment [3] were 15% and 0%, respectively. The fold change (FC) in experiment [4] is 0.07; in experiment [5] it was 0.
